Reference: ChEMBL document CHEMBL1157264, “Hispidin derivatives from the mushroom Inonotus xeranticus and their antioxidant activity” (J Nat Prod, 2006)
Calls of active or inactive are those of the source. No cut-off for these calls is given here.

Columns and labels:
Format in all cases: functional
[1] = Antioxidant activity assessed as ABTS radical scavenging activity after 12 hrs by ELISA; conditions: in the assay text read “after 6 mins” for “after 12 hrs”
Summary of the method: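 ABTS dissolved in water at 7 mM, reacted with 2.45 mM potassium persulfate (final) and left 12 h in the dark at room temperature to form ABTS•+. Radical solution (A734 0.700) added to samples in EtOH, absorbance read after mixing for up to 6 min. IC50 derived; vitamin E reference.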

[2] = Antioxidant activity assessed as superoxide radical anion scavenging activity after 30 mins by microplate reader
Summary of the method: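 Xanthine/xanthine oxidase system: 50 mM potassium phosphate pH 7.8, 1 mM EDTA, 0.04 mM NBT, 0.18 mM xanthine, 250 mU/mL xanthine oxidase plus sample, 30 min at 37 °C in the dark. NBT-formazan read at 560 nm, background from a no-enzyme control subtracted. IC50 derived; BHA reference.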

[3] = system: Radical scavenging activity; assay: Antioxidant activity assessed as DPPH radical scavenging activity for 20 mins by ELISA
Summary of the method: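 Samples in DMSO added to 150 µM DPPH in ethanol, vortexed, incubated 20 min at room temperature, absorbance read at 517 nm. Activity taken from the absorbance difference versus DMSO control; vitamin E and caffeic acid references.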

| Molecule | IC50 [1] [µM] | IC50 [2] [µM] | Activity [3] |
| --- | --- | --- | --- |
| VITAMIN E | 6 |  |  |
| COC1(CC(C)=O)Oc2cc(/C=C/c3ccc(O)c(O)c3)oc(=O)c2/C1=C/c1ccc(O)c(O)c1 (stereo not given) [PHELLIGRIDIN F] | 11.4 | 40 | inactive |
| COC1(C)Oc2cc(/C=C/c3ccc(O)c(O)c3)oc(=O)c2/C1=C/c1ccc(O)c(O)c1 (stereo not given) [INOSCAVIN B] |  | 95 | inactive |
| COc1cc(/C=C/c2cc3c(c(=O)o2)/C(=C/c2ccc(O)c(O)c2)C(C)(OC)O3)ccc1O (stereo not given) [METHYLINOSCAVIN B] | 13.1 | 38 | inactive |
| COc1ccc(O)c(C(C)(C)C)c1.COc1ccc(O)cc1C(C)(C)C [BUTYLATED HYDROXYANISOLE] |  | 10 |  |
| CC1=CC(=O)C2(O1)c1c(cc(/C=C/c3ccc(O)c(O)c3)oc1=O)OC2c1ccc(O)c(O)c1 (stereo not given) [INOSCAVIN A] |  | 78 | inactive |
| COc1cc(/C=C/c2cc3c(c(=O)o2)C2(OC(C)=CC2=O)C(c2ccc(O)c(O)c2)O3)ccc1O (stereo not given) [METHYLINOSCAVIN A] | 10.7 | 20 | inactive |
